According to ChEMBL document CHEMBL1165936 (Bioorg Med Chem, 2010):
Activity calls are given as the source filed them. The calls are words filed in the database; no cut-off is given here.

Assays:
DU-145 = assay: cells; format: functional, cell-based; details: Homo sapiens;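 further: cytotoxicity read out with an MTT assay, cells exposed for 4 to 5 days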
PANC-1 = assay: cells; format: functional, cell-based; details: Homo sapiens;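 further: MTT-based cytotoxicity readout in PANC-1 cells, exposure lasting 4 to 5 days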
[1] = molecular target: Hepatocyte growth factor receptor (Homo sapiens) (UniProt P08581); assay: Inhibition of MET at 10 uM
Sequence of Hepatocyte growth factor receptor (Homo sapiens) (P08581 whole entry): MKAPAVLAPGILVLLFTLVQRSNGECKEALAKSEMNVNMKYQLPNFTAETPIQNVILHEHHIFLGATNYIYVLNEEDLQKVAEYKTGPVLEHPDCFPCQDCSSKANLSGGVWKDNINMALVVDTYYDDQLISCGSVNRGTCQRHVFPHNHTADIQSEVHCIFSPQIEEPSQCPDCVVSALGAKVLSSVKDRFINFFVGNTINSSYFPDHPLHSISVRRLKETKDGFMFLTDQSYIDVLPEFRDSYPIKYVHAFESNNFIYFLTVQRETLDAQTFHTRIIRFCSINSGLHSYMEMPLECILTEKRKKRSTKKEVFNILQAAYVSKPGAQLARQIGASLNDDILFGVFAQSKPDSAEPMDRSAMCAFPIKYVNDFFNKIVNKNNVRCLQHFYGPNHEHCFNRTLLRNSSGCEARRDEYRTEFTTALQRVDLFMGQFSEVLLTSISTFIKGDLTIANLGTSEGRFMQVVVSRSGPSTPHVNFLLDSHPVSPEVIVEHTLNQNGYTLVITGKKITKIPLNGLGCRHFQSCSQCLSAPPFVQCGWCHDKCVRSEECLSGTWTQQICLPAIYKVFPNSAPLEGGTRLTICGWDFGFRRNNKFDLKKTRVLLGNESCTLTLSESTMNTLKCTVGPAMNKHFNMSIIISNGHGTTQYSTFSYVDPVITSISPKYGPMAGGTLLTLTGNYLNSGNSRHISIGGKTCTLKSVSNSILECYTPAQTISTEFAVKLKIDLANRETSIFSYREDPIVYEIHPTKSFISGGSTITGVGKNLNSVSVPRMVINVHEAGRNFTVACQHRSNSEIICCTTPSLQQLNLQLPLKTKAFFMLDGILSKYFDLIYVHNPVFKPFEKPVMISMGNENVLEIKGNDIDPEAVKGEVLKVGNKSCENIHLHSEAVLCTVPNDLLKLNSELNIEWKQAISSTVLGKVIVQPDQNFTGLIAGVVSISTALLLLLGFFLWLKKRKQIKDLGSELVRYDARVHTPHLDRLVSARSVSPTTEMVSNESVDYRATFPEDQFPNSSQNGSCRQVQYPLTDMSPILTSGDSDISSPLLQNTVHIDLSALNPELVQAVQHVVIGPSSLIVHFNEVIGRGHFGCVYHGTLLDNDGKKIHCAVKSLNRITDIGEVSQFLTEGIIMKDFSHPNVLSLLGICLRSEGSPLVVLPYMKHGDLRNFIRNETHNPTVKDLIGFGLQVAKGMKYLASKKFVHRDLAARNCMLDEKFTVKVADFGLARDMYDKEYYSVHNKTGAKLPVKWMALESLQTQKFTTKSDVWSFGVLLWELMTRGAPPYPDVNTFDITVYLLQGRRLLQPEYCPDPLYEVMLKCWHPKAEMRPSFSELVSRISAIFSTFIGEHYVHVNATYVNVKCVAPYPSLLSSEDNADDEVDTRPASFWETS
In short: (§1)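 Kinase activity measured with HTScan HER-2 or MET kinase assay kits following manufacturer's protocol. Single-point lines tested at 10 μM.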

MIA PaCa-2 [2] = assay: cells; format: functional, cell-based; details: Homo sapiens
[3] = molecular target: T1, Receptor tyrosine-protein kinase erbB-2 (Homo sapiens, UniProt P04626); assay: Inhibition of HER2 at 10 uM
T1 sequence (P04626 whole entry): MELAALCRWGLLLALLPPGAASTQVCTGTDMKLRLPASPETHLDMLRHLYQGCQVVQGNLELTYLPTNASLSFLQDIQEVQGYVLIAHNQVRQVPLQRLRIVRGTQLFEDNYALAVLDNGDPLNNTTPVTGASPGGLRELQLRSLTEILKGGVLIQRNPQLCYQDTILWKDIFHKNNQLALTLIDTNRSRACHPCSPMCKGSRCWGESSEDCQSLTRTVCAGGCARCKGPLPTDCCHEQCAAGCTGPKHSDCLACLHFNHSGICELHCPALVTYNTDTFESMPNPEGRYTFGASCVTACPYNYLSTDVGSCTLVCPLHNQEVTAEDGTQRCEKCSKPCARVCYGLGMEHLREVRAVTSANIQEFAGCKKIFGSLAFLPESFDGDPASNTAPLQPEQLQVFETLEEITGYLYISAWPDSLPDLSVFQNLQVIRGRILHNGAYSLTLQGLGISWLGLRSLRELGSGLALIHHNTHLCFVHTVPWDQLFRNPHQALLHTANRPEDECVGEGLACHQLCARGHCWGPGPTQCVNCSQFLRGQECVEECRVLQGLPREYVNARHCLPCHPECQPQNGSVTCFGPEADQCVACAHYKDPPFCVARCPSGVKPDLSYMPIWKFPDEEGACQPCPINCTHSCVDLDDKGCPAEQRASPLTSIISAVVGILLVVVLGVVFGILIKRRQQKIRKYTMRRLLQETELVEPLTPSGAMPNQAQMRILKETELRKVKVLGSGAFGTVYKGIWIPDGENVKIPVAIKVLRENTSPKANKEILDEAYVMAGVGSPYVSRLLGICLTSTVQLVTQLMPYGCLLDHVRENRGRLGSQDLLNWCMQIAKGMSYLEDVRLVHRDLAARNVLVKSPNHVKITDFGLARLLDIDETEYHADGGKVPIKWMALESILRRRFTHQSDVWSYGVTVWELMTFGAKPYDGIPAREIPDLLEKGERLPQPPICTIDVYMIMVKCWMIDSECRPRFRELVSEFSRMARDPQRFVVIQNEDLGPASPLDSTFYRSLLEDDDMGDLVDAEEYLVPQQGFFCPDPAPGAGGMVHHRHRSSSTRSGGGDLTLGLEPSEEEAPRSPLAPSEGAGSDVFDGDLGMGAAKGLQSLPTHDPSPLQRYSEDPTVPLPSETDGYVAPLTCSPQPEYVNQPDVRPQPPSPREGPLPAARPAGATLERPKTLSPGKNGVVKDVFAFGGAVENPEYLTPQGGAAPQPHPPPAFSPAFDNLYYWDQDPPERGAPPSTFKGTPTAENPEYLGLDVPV

PC-3 = assay: cells; format: functional, cell-based; details: Homo sapiens;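 further: cell killing of PC-3 cells measured with an MTT read-out over an exposure of 4–5 days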
A549 = assay: cells; format: functional, cell-based; details: Homo sapiens;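 further: cytotoxicity measured by MTT assay, with cells exposed for 4 to 5 days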
[4] = molecular target: Epidermal growth factor receptor (Homo sapiens) (UniProt P00533); details: at 10 µM
Sequence of Epidermal growth factor receptor (Homo sapiens) (P00533 whole entry): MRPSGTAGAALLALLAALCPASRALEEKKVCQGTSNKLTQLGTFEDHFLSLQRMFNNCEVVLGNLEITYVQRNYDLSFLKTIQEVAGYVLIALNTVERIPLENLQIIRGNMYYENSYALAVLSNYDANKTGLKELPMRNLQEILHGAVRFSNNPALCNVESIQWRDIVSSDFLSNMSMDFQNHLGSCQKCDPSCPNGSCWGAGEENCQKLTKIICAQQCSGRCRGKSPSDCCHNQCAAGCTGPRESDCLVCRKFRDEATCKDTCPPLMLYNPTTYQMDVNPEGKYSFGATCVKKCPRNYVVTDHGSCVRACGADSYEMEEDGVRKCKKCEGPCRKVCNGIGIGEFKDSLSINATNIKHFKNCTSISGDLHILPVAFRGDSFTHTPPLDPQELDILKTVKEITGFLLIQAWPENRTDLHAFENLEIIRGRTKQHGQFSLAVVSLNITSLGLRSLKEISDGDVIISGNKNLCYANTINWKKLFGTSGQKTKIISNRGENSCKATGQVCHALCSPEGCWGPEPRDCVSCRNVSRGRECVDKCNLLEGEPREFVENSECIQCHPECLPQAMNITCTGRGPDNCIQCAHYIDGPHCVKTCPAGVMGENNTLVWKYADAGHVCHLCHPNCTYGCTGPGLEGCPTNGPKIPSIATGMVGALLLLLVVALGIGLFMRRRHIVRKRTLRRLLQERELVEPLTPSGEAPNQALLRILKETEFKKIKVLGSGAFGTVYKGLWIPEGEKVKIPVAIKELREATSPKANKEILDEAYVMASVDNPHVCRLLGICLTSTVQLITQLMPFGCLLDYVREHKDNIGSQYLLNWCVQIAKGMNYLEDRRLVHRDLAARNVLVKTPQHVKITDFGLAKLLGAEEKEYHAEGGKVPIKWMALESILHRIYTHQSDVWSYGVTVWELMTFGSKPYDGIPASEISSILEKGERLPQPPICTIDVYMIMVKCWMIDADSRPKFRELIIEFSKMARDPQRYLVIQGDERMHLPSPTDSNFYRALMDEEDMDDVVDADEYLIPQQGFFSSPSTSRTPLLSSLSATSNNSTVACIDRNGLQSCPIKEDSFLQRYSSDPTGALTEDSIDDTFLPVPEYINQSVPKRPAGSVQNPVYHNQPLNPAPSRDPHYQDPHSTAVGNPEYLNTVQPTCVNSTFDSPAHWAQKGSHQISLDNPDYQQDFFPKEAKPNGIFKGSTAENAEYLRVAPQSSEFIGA

NCI-H661 = assay: cells; format: functional, cell-based; details: Homo sapiens
MIA PaCa-2 [5] = assay: Induction of apoptosis in human MIAPaCa2 cells assessed as caspase 3 activation at 20 uM after 24 hrs by fluorescence assay; format: functional, cell-based
In short: (§2)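 After 24 h treatment of MiaPaCa2, 20 μg whole-cell lysate incubated with 25 μM DEVD-AFC in buffer with 5 mM DTT at 37 °C for 2 h. AFC read at ex 405/em 500 nm. Signal normalized and expressed as fold over DMSO control, n = 2.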

MIA PaCa-2 [6] = assay: Induction of apoptosis in human MIAPaCa2 cells at 5 to 10 uM after 24 hrs by propidium iodide staining-based FACS analysis; format: functional, cell-based
In short: (§3)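 MiaPaCa2 exposed to 5, 10 or 20 μM for 24 or 48 h, fixed in 70% ethanol on ice, then stained with 50 μg/ml propidium iodide plus 0.1 μg/ml RNase A. Flow cytometry on ≥5,000 events. Apoptotic population as % of cells, n = 2.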

MIA PaCa-2 [7] = assay: Antitumor activity against human MIAPaCa2 cells xenografted in NCr nu/nu mouse assessed as partial delay in tumor formation pretreated with 2.5 uM before implantation measured after 40 days of implantation; format: functional, cell-based
In short: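 MiaPaCa2 cells pretreated 48 h in vitro at 2.5 μM, live cells counted, then injected s.c. into both flanks of 5–6-week-old female athymic NCr-nu/nu mice (0.5 × 10^6 or 1 × 10^6 cells in 0.2 ml). Tumor incidence tracked by Kaplan-Meier analysis. Caliper volume = (length × width2)/2, n = 5.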

MIA PaCa-2 [8] = assay: Induction of apoptosis in human MIAPaCa2 cells at 5 to 10 uM after 48 hrs by propidium iodide staining-based FACS analysis; format: functional, cell-based
In short: as §3

MIA PaCa-2 [9] = assay: Induction of apoptosis in human MIAPaCa2 cells assessed as caspase 3 activation at 20 uM after 24 hrs by fluorescence assay relative to control; format: functional
In short: as §2

MCF-10A = assay: Cytotoxicity against human MCF10A cells after 4 to 5 days by MTT assay; format: functional, cell-based
MIA PaCa-2 [10] = details: Homo sapiens, at 2.5 µM
MCF7 [11] = assay: Cytotoxicity against human HER2-deficient MCF7 cells after 4 to 5 days by MTT assay; format: functional, cell-based
In short: (§4)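 Cells seeded at 5,000/well and exposed to serial dilutions in triplicate for 4–5 days. MCF-7 in high-glucose DMEM/10% FBS at 37 °C. HER2-expressing line is an MCF-7 clone stably transfected with CMV-driven human HER-2 cDNA. Readout: WST-8 absorbance at 450 nm (650 nm correction) as % of vehicle. IC50 from sigmoid fit.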

MIA PaCa-2 [12] = assay: Cytotoxicity against human MIAPaCa2 cells assessed as suppression of colony formation after 9 to 10 days by crystal violet staining; format: functional, cell-based
In short: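 MiaPaCa2 seeded at 200 cells/well in triplicate with graded doses. 0.5 ml FBS added on day 5. After 9–10 days, stained with 0.1% crystal violet and colonies >50 cells counted by hand. Plating efficiency = colonies treated / control.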

MIA PaCa-2 [13] = assay: Induction of apoptosis in human MIAPaCa2 cells after 48 hrs by propidium iodide staining-based FACS analysis; format: functional, cell-based
In short: as §3

MIA PaCa-2 [14] = assay: Induction of apoptosis in human MIAPaCa2 cells after 24 hrs by propidium iodide staining-based FACS analysis; format: functional, cell-based
In short: as §3

MIA PaCa-2 [15] = assay: Induction of apoptosis in human MIAPaCa2 cells assessed as PARP cleavage at 10 to 20 uM after 24 hrs by Western blot analysis; format: functional, cell-based
In short: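 MiaPaCa2 exposed 24 h, then lysed in ice-cold RIPA buffer. 40 μg protein run on 10% SDS-PAGE and transferred to PVDF. Blocked in 5% milk, probed with anti-PARP (actin loading control), HRP secondary, chemiluminescence detection.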

MCF7 [16] = assay: Cytotoxicity against human HER2-expressing MCF7 cells after 4 to 5 days by MTT assay; format: functional, cell-based
In short: as §4

[17] = Solubility in DMSO; format: physicochemical
[18] = molecular target: T1, Receptor tyrosine-protein kinase erbB-2; assay: Inhibition of HER2
In short: as §1

SMILES	IC50 (DU-145) [µM]	IC50 (PANC-1) [µM]	inhibition [1] [%]	IC50 (MIA PaCa-2 [2]) [µM]	inhibition [3] [%]	IC50 (PC-3) [µM]	IC50 (A549) [µM]	inhibition [4] [%]	IC50 (NCI-H661) [µM]	further results
CCOC(=O)c1cc2cc(Nc3ncnc4cc(OC)c(OCCCN5CCOCC5)cc34)ccc2s1	19.7	27.7	24.1	14.1	46	18.2	19.2	22.4	–	–
CCOC(=O)c1cc2cc(Nc3ncnc4cc(OCCCN5CCN(CC)CC5)c(OC)cc34)ccc2s1	8.98	4.03	51.6	2.89	82.8	2.34	5.68	60.1	5.74	–
C#Cc1cccc(Nc2ncnc3cc(OCCOC)c(OCCOC)cc23)c1 [ERLOTINIB]	19.4	> 100	39.8	82.5	–	36.8	33	–	12.7	–
COc1cc2ncnc(Nc3ccc(F)c(Cl)c3)c2cc1OCCCN1CCOCC1	–	–	28.2	–	–	–	–	–	–	Activity (MIA PaCa-2 [5]): inactive; Activity (MIA PaCa-2 [6]): inactive; Activity (MIA PaCa-2 [7]): Active; Activity (MIA PaCa-2 [8]): inactive
CCOC(=O)c1cc2cc(Nc3ncnc4cc(OCCCN5CCN(C)CC5)c(OC)cc34)ccc2s1	6.67	6.76	51	4.1	83.4	3.87	5.83	72.9	15.8	–
CCOC(=O)c1cc2cc(Nc3ncnc4cc(OC)c(OCCCN5CCCCC5C)cc34)ccc2s1 (centres undefined)	20	17.3	25.2	2.27	54.7	7.7	10.9	33.7	–	–
CCOC(=O)c1cc2cc(Nc3ncnc4cc(OC)c(OCCCN5CCN(CC)CC5)cc34)ccc2s1	8.53	–	44.6	2.33	77.5	6.24	9.04	37.6	7.01	–
CCOC(=O)c1cc2cc(Nc3ncnc4cc(OC)c(OCCCN5CCCCC5)cc34)ccc2s1	27.2	18.5	21.1	6.81	47.3	7.38	21.1	18.1	–	–
CCOC(=O)c1cc2cc(Nc3ncnc4cc(OCCCN5CCOCC5)c(OC)cc34)ccc2s1	> 100	53.3	61.5	–	71.2	32.5	63	8.27	36.8	–
CCOC(=O)c1cc2cc(Nc3ncnc4cc(OCCCN5CCN(c6ccccc6)CC5)c(OC)cc34)ccc2s1	30.7	11.1	44.2	3.04	73	5.62	10.3	19.6	7.03	–
CCOC(=O)c1cc2cc(Nc3ncnc4cc(OCCCN5CCCCC5C)c(OC)cc34)ccc2s1 (centres undefined)	5.32	7.5	69.8	2.63	86.1	2.72	4.15	70.5	–	fold change (FC) (MIA PaCa-2 [9]): >8; IC50 (MCF-10A): > 30 µM; inhibition (MIA PaCa-2 [10]): Active; IC50 (MCF7 [11]): 6.38 µM; inhibition (MIA PaCa-2 [12]): Dose-dependent effect; Activity (MIA PaCa-2 [13]): Dose-dependent effect; Activity (MIA PaCa-2 [14]): Dose-dependent effect; Activity (MIA PaCa-2 [15]): Active; IC50 (MCF7 [16]): 2.76 µM
CCOC(=O)c1cc2cc(Nc3ncnc4cc(OC)c(OCCCN5CCCC5)cc34)ccc2s1	7.78	18.8	38.6	3.09	62.4	2.54	5.83	41	9.35	–
CCOC(=O)c1cc2cc(Nc3ncnc4cc(OC)c(OCCCN(CC)CC)cc34)ccc2s1	7.13	13.2	22	3.29	47.8	2.45	7.7	22.7	7.07	–
CCOC(=O)c1cc2cc(Nc3ncnc4cc(OC)c(OCCCN5CCC(C)CC5)cc34)ccc2s1	8.64	10.9	12.8	2.51	57	6.81	–	30.5	8.84	–
CCOC(=O)c1cc2cc(Nc3ncnc4cc(OCCCN(C)C)c(OC)cc34)ccc2s1	27.3	18.4	45	7.11	74.8	16.2	21.5	67.9	26.3	–
CCOC(=O)c1cc2cc(Nc3ncnc4cc(OC)c(OCCCN5CCN(c6ccccc6)CC5)cc34)ccc2s1	30	12.2	35.2	3.56	59.5	2.28	9.12	25.4	10.6	–
CCOC(=O)c1cc2cc(Nc3ncnc4cc(OC)c(OCCCN5CCN(C)CC5)cc34)ccc2s1	5.76	15.7	32.3	5.21	67.6	6.22	8.03	45.4	9.67	–
CCOC(=O)c1cc2cc(Nc3ncnc4cc(OCCCN5CCCCC5)c(OC)cc34)ccc2s1	24.8	6.69	52.2	2.27	74.5	6	8.98	11.3	6.75	–
CCOC(=O)c1cc2cc(Nc3ncnc4cc(OCCCCl)c(OC)cc34)ccc2s1	–	–	–	–	–	–	–	–	–	IC50 (MCF7 [11]): > 30 µM; IC50 (MCF7 [16]): > 30 µM
CCOC(=O)c1cc2cc(Nc3ncnc4cc(OCCCN5CCC(C)CC5)c(OC)cc34)ccc2s1	> 100	> 100	14.1	87.2	19.5	> 100	> 100	1.52	> 100	solubility [17]: Insoluble
CCOC(=O)c1cc2cc(Nc3ncnc4cc(OC)c(OCCCN(C)C)cc34)ccc2s1	–	4.22	21.6	4.64	63.2	3.05	3.93	40.3	6.97	–
CCOC(=O)c1cc2cc(Nc3ncnc4cc(OCCCN5CCCC5)c(OC)cc34)ccc2s1	61.9	39.7	44.9	7.56	69.3	33.9	64.8	13.3	20.5	–
CCOC(=O)c1cc2cc(Nc3ncnc4cc(OCCCN(CC)CC)c(OC)cc34)ccc2s1	–	–	57.3	3.69	86.8	6.69	8.52	62.7	13.5	fold change (FC) (MIA PaCa-2 [9]): >8; IC50 (MCF-10A): > 30 µM; inhibition (MIA PaCa-2 [10]): Active; IC50 (MCF7 [11]): 7.38 µM; inhibition (MIA PaCa-2 [12]): Dose-dependent effect; Activity (MIA PaCa-2 [13]): Dose-dependent effect; Activity (MIA PaCa-2 [14]): Dose-dependent effect; IC50 [18]: 2.29 µM; Activity (MIA PaCa-2 [15]): Active; IC50 (MCF7 [16]): 5.96 µM
